Measurements taken from PMC9058365 (RSC Advances, 2020).

How the values were obtained:
Pharmacokinetic study = format: in vivo; details: rabbit plasma, n = 3; for T max: 5 IU kg^−1, HPLC; for AUC0–12: 5 IU kg^−1, trapezoidal method, mean ± SD
[1] = system: New Zealand albino rabbits; test: In vivo tolerance study; details: rabbit eye, scale 0-3, n = 3
Summary of the method: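 Male New Zealand albino rabbits (1.5–2.0 kg) free of ocular inflammation, housed at 25 ± 2 °C, 75% RH, 12:12 h light cycle. Nine animals were split into three groups of three. […] Macroscopic signs were graded at 0.5, 4.0 and 16.0 h, and scores were summed into an overall irritation index.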

[2] = system: diabetic rabbits (streptozotocin); test: In vivo anti-diabetic study; parameters: species or system rabbit; details: at 4 h, subcutaneous injection, n = 3
Summary of the method: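 Male New Zealand albino rabbits (1.5–2.0 kg) made diabetic by intravenous streptozotocin (65 mg kg−1, in citrate buffer pH 5.0) given in the evening for three days. Baseline blood glucose was taken on day 1 after overnight fasting. Blood glucose was followed over time and expressed as % of initial level, n = 3 per group.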

[3] = rabbits, administered topically via ocular route; ref 25 (Yamamoto et al., 1989); cited from earlier work
[4] = 0.5 h after single instillation of 50 μl
[5] = 4.0 h after single instillation of 50 μl
[6] = 16.0 h after single instillation of 50 μl

Insulin [Plain insulin solution]
T max (Pharmacokinetic study; ocular instillation): 19.8 min
AUC0–12 (Pharmacokinetic study; ocular instillation): 1870 ± 1700 ng·h/mL
Conjunctiva grade [1, 4]: 0
Cornea grade [1, 4]: 0
Discharge grade [1, 4]: 0
Lids grade [1, 4]: 0
Conjunctiva grade [1, 5]: 0
Cornea grade [1, 5]: 0
Discharge grade [1, 5]: 1
Discomfort grade [1, 5]: 0
Lids grade [1, 5]: 0
Conjunctiva grade [1, 6]: 0
Cornea grade [1, 6]: 0
Discharge grade [1, 6]: 0
Discomfort grade [1, 6]: 0
Lids grade [1, 6]: 0

Subcutaneous insulin injection: subcutaneous injection of human insulin solution
T max (Pharmacokinetic study; subcutaneous injection): 30 min
AUC0–12 (Pharmacokinetic study; subcutaneous injection): 197380 ± 2760 ng·h/mL
drop in blood glucose level [2]: 71.08 ± 3.24

insulin
bioavailability [3]: less than 1%
